Results on 6 compounds are retold here after ChEMBL document CHEMBL1148719, “Fine-tuning the amphiphilicity: a crucial parameter in the design of potent alpha-phenyl-N-tert-butylnitrone analogues” (J Med Chem, 2007).

The species entered for data set [1] is Rattus norvegicus. As to the kind of experiment: Inhibition of hydrogen peroxide-induced inactivation of mitochondrial NADH:ubiquinone oxidoreductase iron sulfur cluster N2 at 10 uM. In a few lines:
(§1)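 Rat brain submitochondrial particles were incubated for 30 min with hydrogen peroxide, peroxynitrite or doxorubicin, with or without nitrone at 10 µM. Complex I iron sulfur cluster N2 activity was measured as ferricyanide reduction. The value is the percentage inhibition of oxidative inactivation. Data are mean ± SEM (N = 10). Controls were vehicle-treated particles exposed to oxidotoxin alone; statistics were ANOVA with Bonferroni t-test.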

Data set [2] is described as follows: Cytoprotection in rat mixed cortical cells cultures assessed as inhibition of hydrogen peroxide-induced cell death at 10 uM after 24 hrs. Type of data set: functional. The procedure, abridged: (§2)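 Mixed cortical cultures were treated for 24 h with oxidotoxin (hydrogen peroxide, peroxynitrite or doxorubicin, 200 µM), with antioxidant added at 10 µM. The value is the percentage inhibition of Trypan blue absorbance, read as enhanced cell survival. Data are mean ± SEM (N = 10). Comparison was against vehicle control by ANOVA with Bonferroni t-test.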

In data set [3] the test system is Rotifers. Nature of the data set: Cytoprotection against hydrogen peroxide-induced toxicity in rotifer assessed as viability at 10 uM. Type of data set: functional, Rotifera. In a few lines: (§3)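 Whole rotifers were exposed for 24 h to oxidotoxin (hydrogen peroxide or doxorubicin, 200 µM), with nitrone antioxidant added at 10 µM. Read-out was the percentage of viable organisms. Data are mean ± SEM (N = 10). Comparison was against vehicle control by ANOVA followed by Bonferroni t-test.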

Data set [4] is described as follows: Cytoprotection in rat mixed cortical cells cultures assessed as inhibition of peroxynitrite-induced cell death at 10 uM after 24 hrs. The class given is functional. In a few lines:
as §2

Data set [5] in a line: Cytoprotection in rat mixed cortical cells cultures assessed as inhibition of doxorubicin-induced cell death at 10 uM after 24 hrs. Type of data set: functional. The procedure, abridged:
as §2

Data set [6] is filed under the species Rattus norvegicus. Nature of the data set: Inhibition of peroxynitrite-induced inactivation of mitochondrial NADH:ubiquinone oxidoreductase iron sulfur cluster N2 at 10 uM. The procedure, abridged: as §1
The species entered for data set [7] is Rattus norvegicus. Nature of the data set: Inhibition of doxorubicin-induced inactivation of mitochondrial NADH:ubiquinone oxidoreductase iron sulfur cluster N2 at 10 uM. The procedure, abridged:
as §1

Data set [8] has as its system Rotifers. As to the kind of experiment: Cytoprotection against doxorubicin-induced toxicity in rotifer assessed as viability at 10 uM. Type of data set: functional, Rotifera. In a few lines: as §3
Data set [9] is described as follows: Toxicity against rat mixed cortical cells cultures at 10 uM. The class given is cell-based.

`CC(C)(CNC(=O)CCC(F)(F)C(F)(F)C(F)(F)C(F)(F)C(F)(F)C(F)(F)F)/[N+]([O-])=C/c1ccc(CNC(=O)[C@H](O)[C@H](O)[C@H](O[C@@H]2O[C@H](CO)[C@H](O)[C@H](O)[C@H]2O)[C@@H](O)CO)cc1`: the inhibition in the data set filed under Rattus norvegicus [1] worked out at 51.9%; in the data set filed under Rattus norvegicus [6], 39.3%; in the data set filed under Rattus norvegicus [7], 57.3%. In addition, the results for the inhibition at 10 µM in data set [2], in [4] and in [5] were 63.4%, 40.1% and 34.9%, respectively. The Activity in the data set on Rotifers [3] was determined as 40.6%; with Rotifers [8], 30.6%.
Turning to `CCCCCCCC(=O)NCC(C)(C)/[N+]([O-])=C/c1ccc(CNC(=O)[C@H](O)[C@H](O)[C@H](O[C@@H]2O[C@H](CO)[C@H](O)[C@H](O)[C@H]2O)[C@@H](O)CO)cc1`, the results for the inhibition in the data set filed under Rattus norvegicus [1], in the data set listed under Rattus norvegicus [6] and in the data set listed under Rattus norvegicus [7] were 78.3%, 72.5% and 90.7%, respectively. In addition, the figures for the inhibition at 10 µM in data set [2], in data set [4] and in data set [5] were 81%, 61% and 82%, respectively. In addition, the Activity is on record as 83% with Rotifers [3] and 85.8% with Rotifers [8].
On to `CCCCCCCC(=O)NCC(C)(C)/[N+]([O-])=C/c1ccccc1OCC`, for which the Activity entry in [9] was “Toxic”.
Regarding `CCCCCCCC(=O)NCC(C)(C)/[N+]([O-])=C/c1ccc(C(=O)NCC(=O)NC(CO)(CO)CO)cc1`, the inhibition was 59.2% in the data set listed under Rattus norvegicus [1], 40.5% in the data set listed under Rattus norvegicus [6] and 83.5% in the data set listed under Rattus norvegicus [7]. For the same compound, the inhibition at 10 µM stood at 33.8% in [2], 30.5% in data set [4] and 74.3% in [5]. Besides, the values for the Activity in the data set on Rotifers [3] and in the data set on Rotifers [8] were 24.1% and 54.3%, respectively.
For the compound `CC(C)(C)/[N+]([O-])=C\c1ccc(CNC(=O)[C@@H](O)[C@H](O)[C@H](O[C@@H]2O[C@H](CO)[C@H](O)[C@H](O)[C@H]2O)C(O)CO)cc1` (stereo partly specified), the inhibition in the data set filed under Rattus norvegicus [1] was found to be 25.1%; in the data set filed under Rattus norvegicus [6], 17.3%; in the data set filed under Rattus norvegicus [7] it was 13.5%. The inhibition at 10 µM was found to be 18.3% in [2], 17.3% in data set [4] and 18.5% in data set [5]. Also, the Activity in the data set with Rotifers [3] is listed as 18.6%; in the data set on Rotifers [8], 18.2%.
Turning to `CC(C)(C)/[N+]([O-])=C/c1ccccc1`, the inhibition worked out at 35% in the data set listed under Rattus norvegicus [1], 27.6% in the data set listed under Rattus norvegicus [6] and 44.3% in the data set filed under Rattus norvegicus [7]. Also, the inhibition at 10 µM in data set [2] came out at 25%; in data set [4] it was 20.6%; in data set [5], 24.2%. The Activity is given as 25.6% with Rotifers [3] and 18.7% with Rotifers [8].
